# KCNK3 inh: human KCNK3 channel inhibitors, primary screen, CHO cells, FluxOR thallium flux, B-score; 340,000 tested, 0.84% active; FluxOR fluorescence; stronger effect = lower value; B-score at 10 µM; Potassium channel subfamily K member 3 (Homo sapiens), O14649;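 active = B-score under library mean minus 4 SD, starting fluorescence ratio at most library mean plus 5 SD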;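 note: more negative B-score means stronger inhibition of thallium flux through KCNK3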
# KCNQ1 inh: inhibitors of human KCNQ1 channel, primary screen, cell-based, thallium flux, high-throughput; CHO-K1 KCNQ1, FluxOR thallium flux fluorescence; stronger effect = higher value; AID 2642, 2010; Potassium voltage-gated channel subfamily KQT member 1 (Homo sapiens), P51787; 310,000 tested, 1.3% active; B-score at 10 µM;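 active = compounds whose thallium flux B-score, printed positive for inhibition, exceeds three library SD while starting fluorescence stays within three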;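 note: channel opened by potassium depolarization with thallium stimulus after 20 min compound exposure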
# hERG protect: hERG rescue from dofetilide block, primary screen, cell-based, CHO-hERG, FluxOR thallium flux, dofetilide IC70; AID 1511, 2009; dofetilide IC70 present; activation (rescue from dofetilide block), less the hit threshold, % at 10 µM; 310,000 tested, 0.51% active; Voltage-gated inwardly rectifying potassium channel KCNH2 (Homo sapiens), Q12809;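 active = activation above the mean of controls blocked by dofetilide plus 5 SD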;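 note: thallium influx through hERG after potassium depolarization seen as dye fluorescence rise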
# Kir21 block: inhibitors of mouse Kir2.1 inward-rectifier potassium channel. HEK293-Kir2.1, FluxOR thallium flux fluorescence; stronger effect = lower value. B-score at 10 µM. 310,000 tested, 0.85% active. AID 1672, 2009;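 active = fluorescence ratio B-score at or below minus 3 SD of library scores, with starting-brightness B-score within 2 SD, cut at about -4.2 in these data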;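 note: channel flux triggered by added potassium and thallium sulfate stimulus; B-score of peak minus minimum fluorescence over baseline after thallium stimulus; more negative B-score means stronger Kir2.1 block with less thallium influx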
# KCNQ1 pot: potentiators or activators of KCNQ1 channel, primary screen, cell-based, thallium flux, high-throughput. Potassium voltage-gated channel subfamily KQT member 1 (Homo sapiens), P51787. CHO-K1 KCNQ1, thallium flux FluxOR fluorescence; stronger effect = higher value. B-score at 10 µM. 310,000 tested, 0.35% active. AID 2648, 2010;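 active = fluorescence ratio B-score, a plate-corrected score, at least three library SD, with initial intensity B-score within 5 SD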
#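 Material: CHO-K1 cells stably expressing KCNQ1. Medium: assay buffer for compound exposure, DMSO matched across wells. Reagent: K+/Tl+ depolarizing stimulus. Compound dosing: single-concentration screen. Times: 37 °C overnight plating, 90-min dark dye load, 20-min compound pretreatment. Technique: FluxOR Tl+ flux fluorescence.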
# KCNK9 block: KCNK9 potassium channel inhibitors, primary screen, HEK293 cells, thallium flux; B-score at 10 µM; 310,000 tested, 1.2% active; Potassium channel subfamily K member 9 (Homo sapiens), Q9NPC2; FluxOR thallium flux fluorescence; stronger effect = lower value;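 active = ratio B-score over 3 SD below the library mean, with starting fluorescence within 5 SD of its mean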;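 note: negative B-score means less thallium flux so channel inhibition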
# Target sequence (Q9NPC2 whole entry, looked up): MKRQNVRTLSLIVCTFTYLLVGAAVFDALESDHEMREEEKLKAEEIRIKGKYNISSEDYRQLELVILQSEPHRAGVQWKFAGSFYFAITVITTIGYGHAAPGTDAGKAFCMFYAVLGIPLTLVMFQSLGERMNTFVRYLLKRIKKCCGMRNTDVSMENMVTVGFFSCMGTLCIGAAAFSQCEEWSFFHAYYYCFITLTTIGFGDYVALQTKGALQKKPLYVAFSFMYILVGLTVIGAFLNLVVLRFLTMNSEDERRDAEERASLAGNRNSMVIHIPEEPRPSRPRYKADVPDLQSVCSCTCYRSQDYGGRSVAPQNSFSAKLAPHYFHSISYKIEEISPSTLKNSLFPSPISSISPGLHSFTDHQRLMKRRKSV
# KCNK9 block conf: KCNK9 potassium channel inhibitors, confirmation, HEK293 cells, thallium flux, duplicate; shares compounds with KCNK9 block; 4,900 tested, 43% active; AID 492992, 2010; FluxOR thallium flux fluorescence; inhibition, % at 10 µM;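 active = thallium signal inhibited by more than 5 SD of the compound-free buffer control wells, on both duplicate plates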;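 note: 0% = assay buffer control wells without compound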
# Kir21 sel: mouse Kir2.1 channel inhibition, confirmation, selectivity assay for KCNK9 modulator project, cell-based, HEK293, thallium flux; shares compounds with KCNK9 block; 4,900 tested, 4% active; inhibition, % at 10 µM; AID 492993, 2010; Kir2.1 cells, FluxOR thallium flux fluorescence;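 active = thallium signal drop more than 5 SD beyond the mean of the no-compound control wells, seen in both duplicate plates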;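 note: signal is fluorescence rise after thallium addition divided by baseline fluorescence; plate controls were assay buffer only for no effect and full block by chlorpromazine control for full effect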
# KCNK9 uninduced: thallium flux in non-induced HEK293 cells, confirmation, counter-screen for KCNK9 inhibitor project, cell-based, second counter screen, non-induced KCNK9-HEK293; FluxOR thallium flux; shares compounds with KCNK9 block; 4,900 tested, 40% active; inhibition, % at 10 µM; AID 492997, 2010;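 active = thallium signal drop beyond 5 SD of the untreated control mean, on both duplicate plates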;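 note: plate controls were buffer only IC0 wells for no effect and SID17386958 at its maximal inhibitory level for full effect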
# * hit, by the source's call; i = inactive; nt = no result given; ! = a repeat was not active. In the library only some 3.7% were active in any assay of this set; here they are far more common.
SMILES,KCNK3 inh,KCNQ1 inh,hERG protect,Kir21 block,KCNQ1 pot,KCNK9 block,KCNK9 block conf,Kir21 sel,KCNK9 uninduced
CCc1nnc(NC(=O)C2Cc3ccccc3CN2S(=O)(=O)CC)s1 (stereo not drawn),i,i,-9,-0.17,i,i,nt,nt,nt
CCN(CC)S(=O)(=O)c1cccc(-c2nnc(SCCOc3ccc(Cl)cc3)o2)c1,i,i,-4,-1.3,i,-10*,48%*,i,i
COC(=O)c1sc(-c2ccc(C(C)(C)C)cc2)cc1NC(=O)CCC(=O)O,i,i,-8,0.46,i,i,i,i,i
COC(=O)C1=C(C(=O)OC)[C@]2([C@@H]3CCCCN[C@@H](Cc4ccccc4)C(=O)N3Cc3ccccc3)C=C[C@H]1O2,i,nt,nt,nt,nt,nt,nt,nt,nt
CC1CCN(c2ccc(-c3ccc(NC(=O)C(F)(F)F)cc3)nn2)CC1,i,i,-9,0.83,i,i,nt,nt,nt
COn1c(=O)c(-c2ccccc2)[n+]([O-])c2ccccc21,i,i,-2,0.61,i,i,nt,nt,nt
O=C(Cc1c(F)cccc1Cl)Nc1nc2ccccc2s1,i,i,-6,-0.82,i,-13*,i,i,50%*
CCc1ccc(N=C2NC(=O)/C(=C/c3ccc(OCC(=O)O)c(OC)c3)S2)cc1,i,i,-3,-1.9,i,i,i,i,i
O=C(C[C@H]1C/C=C\C[C@H](Cc2ccc(F)cc2)C(=O)O[C@@H](c2ccccc2)CNC1=O)NCCO,i,nt,nt,nt,nt,nt,nt,nt,nt
Cc1ccc(C2CC2C(=O)NNC(=S)Nc2ccc(Cl)cc2)cc1 (stereo not drawn),i,10*,-16,-1.2,i,i,i,i,i
COC(=O)Cc1ccc(N(Cc2ccccc2F)S(=O)(=O)c2ccc(Cl)cc2)cc1,i,i,-17,0.71,i,-12*,60%*,i,40%*
COc1ccc(NC(C)=O)cc1S(=O)(=O)Nc1ccc(C(=O)N2CCCC2)cc1,i,i,-4,1.4,i,i,nt,nt,nt
CCc1cc(C(=O)OC)c(NC(=O)CN2CCN(C(=O)c3ccco3)CC2)s1,i,i,-2,1.7,i,i,nt,nt,nt
COc1ccccc1C(CNC(=O)c1cccc(S(=O)(=O)Nc2ccc(C)cc2)c1)N1CCCC1 (stereo not drawn),i,i,-21,-0.41,i,i,nt,nt,nt
C=CCn1c(O)c2ccc(C(=O)N=NC(=O)COc3ccc(OC)cc3)cc2c1O,i,i,-8,-0.87,i,i,nt,nt,nt
COC(=O)c1sccc1NC(=S)N1CCN(c2ccc(F)cc2)CC1,i,i,-9,-0.78,i,-9.7*,i,i,32%*
CN[C@H]1CC[C@@H](c2ccc(Cl)c(Cl)c2)c2ccccc21,i,i,nt,-6.2*,i,-8.6*!,34%*,i,nt
O=c1c2c(ncn2C2CCCC2)n(Cc2ccccc2)c(=O)n1CCOc1ccccc1,i,i,-2,-1.4,i,i,i,i,i
Nc1nc(SCc2ccc(Cl)cc2Cl)n[nH]1,i,i,-8,1.9,i,i,nt,nt,nt
CC(=O)C1=C(C)OC(N)=C(C#N)C1c1cccc2ccccc12 (stereo not drawn),i,i,-14,0.39,i,i,nt,nt,nt
Cc1cc(OCC(=O)N(C(C)C)C(C)C)ccc1Cl,i,i,5.0*,1,i,i,i,i,i
COc1ccccc1C(=O)NC(=O)COC(=O)c1ccc(Br)o1,i,nt,nt,nt,nt,nt,nt,nt,nt
CC(C)[C@@H]1CC[C@@H](C)C[C@H]1OC(=O)C[n+]1cc(-c2ccc(Cl)cc2)n2c1CCCCC2,i,i,-26,-8.1*,i,-13*,60%*,70%*,i
O=C(Nc1ccccn1)c1cc(-c2ccc(Cl)s2)nc2ccccc12,i,nt,nt,nt,nt,nt,nt,nt,nt
O=C(CS(=O)(=O)c1cn(CC(=O)N2CCCC2)c2ccccc12)Nc1ccccc1F,i,i,-7,1,i,i,nt,nt,nt
SMILES,KCNK3 inh,KCNQ1 inh,hERG protect,Kir21 block,KCNQ1 pot,KCNK9 block,KCNK9 block conf,Kir21 sel,KCNK9 uninduced
CC(C)(C)OC(=O)N1CCC(c2c(C(=O)NCC3CCN(C4CCCC4)C3)cnn2-c2ccccc2Cl)CC1 (stereo not drawn),i,i,-11,0.01,i,i,nt,nt,nt
N#Cc1c(Nc2ccc(Cl)cc2)s[nH]c1=O,i,i,-8,-0.03,i,i,i,i,i
Oc1ccc(N=Nc2ccc3c(c2)OCCO3)c2cccnc12,i,i,-10,-1.1,55*,i,i,i,i
O=C(NCC1CCCO1)c1csc(Nc2cccc3ccccc23)n1 (stereo not drawn),i,i,-7,2.3,i,-9.2*,42%*,i,i
O=C(Nc1ccccc1)c1nc2ccccc2s1,i,i,-10,0.83,i,i,nt,nt,nt
Cc1cc(C)nc(NC(=O)c2cc(-c3ccc4c(c3)OCO4)nc3ccccc23)c1,i,i,-25,2.1,i,i,i,i,i
Cc1ccc2sc(NNC(=O)c3cc(=O)c4ccccc4o3)nc2c1C,i,i,-21,-0.55,i,i,i,i,i
COc1ccc(C(=O)OCC(=O)Nc2c(C)cccc2C)c(OC)c1OC,i,i,-1,-0.05,i,i,nt,nt,nt
Cc1ccc(OCc2cc(C(=O)NCc3ccc(OC(F)(F)F)cc3)no2)cn1,i,i,-2,-0.53,i,i,nt,nt,nt
COC(=O)Nc1ccc(S(=O)(=O)NNC(=O)c2c(O)c3ccccc3n(C)c2=O)cc1,i,i,-4,0.02,i,i,nt,nt,nt
COc1ccc(NC(=O)c2ccco2)cc1S(=O)(=O)N1CCCCC1,i,i,-6,0.01,i,i,i,i,i
COc1cc(OC)cc(C(=O)Nn2c(C)nc3ccccc3c2=O)c1,i,i,-10,-0.67,i,i,nt,nt,nt
Cc1ccc(Cn2ccsc2=NC(=O)COC(=O)c2ccc(O)cc2O)cc1,i,i,-5,-1.1,i,i,nt,nt,nt

# Screens deposited in PubChem BioAssay by Johns Hopkins Ion Channel Center.
